# Shown are actives, neighbours in structure and some others; about 4.1% of the full set was active somewhere.
# HCV NS3 hel inh = blocks Hepatitis C virus NS3 helicase unwinding | NS3 helicase DNA unwinding, Cy5 molecular beacon fluorescence | inhibition, % at 10.9 µM | 290,000 tested, 0.56% active;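 active = inhibition above the mean of all tested compounds plus 3 SD, set per campaign, cut at about 35% in these data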;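 note: 0% = DMSO wells and 100% = thioflavine S control wells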
#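 System: NS3 helicase fragment of HCV / Schedule: 1 h at 25 °C / Control set: DMSO alone as 0% and 110 µM thioflavine S as 100% / Reagent: Cy5/quencher beacon DNA duplex and ATP to start / Technique: Cy5 fluorescence / Replication: singlicate / Evaluation: % inhibition of end-to-start signal ratio versus controls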
# FID counter = displaces DNA intercalator in HCV helicase counter-screen; DNA fluorescent intercalator displacement, fluorescence; inhibition, % at 7.9 µM; 290,000 tested, 0.17% active; AID 1845; in the data active = inhibition above about 37%;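 note: 0% = vehicle and 100% = reference compound; higher means more ethidium bromide displaced from hairpin DNA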
# MEKK2 WT-MEK5 = raises or lowers MEK5 binding to wildtype human MEKK2 PB1 domain; binding response (% of control), % at 10 µM; 290,000 tested, 1.1% active; AID 1531; bead flow cytometry, Alexa488-MEK5 binding to MEKK2 WT; actives lie on both sides; in the data active = binding response below about 67% or above about 130%
# T cruzi inh = blocks replication of Trypanosoma cruzi. T. cruzi beta-gal in NIH3T3, luminescence, 90 h. 300,000 tested, 1.4% active. AID 1885. inhibition, % (test concentration not listed);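 active = mean inhibition across valid replicates above about 55%, limit read from the data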;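 note: signal also drops with host cell toxicity which is not excluded here; 0% = plate median of DMSO wells and 100% = zero luminescence signal; higher percent means less beta-gal luminescence so fewer parasites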
#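 System: Mouse NIH/3T3 fibroblasts infected with β-gal-expressing T. cruzi Tulahuen C4 | Quantity: NIH/3T3 cells, 5,000 per well | Reagent: 5000 reporter trypomastigotes per well | Dosing: Compound pinned at 50 nL/well, DMSO | Schedule: 3 h host attachment, then at least 90 h co-culture | Detection: GalScreen luminescence, 60 min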
# MEKK2 mut-MEK5 = signal of MEK5 binding to mutant human MEKK2 PB1 domain. bead flow cytometry, Alexa488-MEK5 binding to MEKK2 mutant. percent response, % at 10 µM. 290,000 tested, 0.35% active; in the data active = percent response above about 24%, passing the limit was not always enough
# MEKK3 PB1 HTS = raises or lowers MEK5 binding to the human MEKK3 PB1 domain; Q99759; bead-based flow cytometry, Alexa488-MEK5 binding to MEKK3; actives lie on both sides; 0 = blocked by unlabeled MEK5, 100 = vehicle; binding response (% of control), % at 10 µM; 290,000 tested, 1.4% active; AID 1529;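 active = binding response more than 3 SD above or below the average of its plate-row segment, actives on both sides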;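 note: Alexa488 bead fluorescence after subtracting the streptavidin-only scavenger bead signal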
# Target sequence (Q99759 whole entry, looked up, the tested form may be a part): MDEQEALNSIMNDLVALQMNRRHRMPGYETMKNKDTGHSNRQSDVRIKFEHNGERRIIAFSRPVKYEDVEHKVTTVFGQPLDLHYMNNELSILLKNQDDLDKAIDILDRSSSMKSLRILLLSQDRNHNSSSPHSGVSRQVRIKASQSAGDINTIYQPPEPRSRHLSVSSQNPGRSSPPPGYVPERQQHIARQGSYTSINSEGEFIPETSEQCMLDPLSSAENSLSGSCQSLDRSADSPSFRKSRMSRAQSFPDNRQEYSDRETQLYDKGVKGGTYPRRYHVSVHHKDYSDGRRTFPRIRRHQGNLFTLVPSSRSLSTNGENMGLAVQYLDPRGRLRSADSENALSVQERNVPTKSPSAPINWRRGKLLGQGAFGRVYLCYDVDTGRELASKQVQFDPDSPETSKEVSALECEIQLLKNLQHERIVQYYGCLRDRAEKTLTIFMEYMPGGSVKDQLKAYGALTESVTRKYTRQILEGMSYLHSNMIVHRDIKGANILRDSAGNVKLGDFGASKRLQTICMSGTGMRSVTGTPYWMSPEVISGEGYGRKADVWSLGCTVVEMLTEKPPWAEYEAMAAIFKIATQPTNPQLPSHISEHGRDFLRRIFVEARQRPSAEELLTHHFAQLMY
# An asterisk follows results filed as active; / = no result shown.
SMILES,HCV NS3 hel inh,FID counter,MEKK2 WT-MEK5,T cruzi inh,MEKK2 mut-MEK5,MEKK3 PB1 HTS
Cc1cccc(Nc2nc(N3CCOCC3)nc(N3CCOCC3)n2)c1,-20,-28,108,56*,4,111
Cc1cc(C)c(CSc2ncc(-c3ccc([N+](=O)[O-])cc3)[nH]2)c(C)c1,-10,13,107,58*,2,107
Cc1ccc(NC(=O)Nc2cccc([N+](=O)[O-])c2)cc1F,-2,23,106,55*,10,102
Clc1ccc(COc2cccc(CNCc3ccncc3)c2)cc1,-25,18,117,70*,9,105
Cc1ccc(C(=O)C(C(=O)/C=C/c2ccccc2)=C2SCCCS2)cc1,-10,-14,90,59*,2,81
CCSc1nnc(NC(=O)c2cc(OC)c(OC)c(OC)c2)s1,4,-14,108,13,-2,103
COc1ccc(F)c(CN2CCC(CO)(Cc3cccc(C(F)(F)F)c3)CC2)c1,-28,39*,107,19,6,101
Cc1cc(C)nc(-n2nc(C)c(Sc3ccc(F)cc3)c2N)n1,-5,-23,99,58*,5,104
CCCN(CC(=O)Nc1ccccc1C)C(=O)/C=C/c1ccc(S(=O)(=O)N2CCCCCC2)cc1,/,/,/,42,/,/
COc1ccc(N(CC(=O)Nc2cc(C)ccc2C)S(=O)(=O)c2ccccc2[N+](=O)[O-])c(OC)c1,-2,-16,76,19,-13,89
CN1c2ccccc2Sc2cc(N)ccc21,-5,2,96,71*,1,98
CCCOC(=O)c1cccc(Nc2nc(-c3cccnc3)nc3ccccc23)c1,-31,-7,126,65*,7,104
Cn1cc(CN2CCCC(C(=O)Nc3cccc(-c4cc5ccccc5[nH]4)c3)C2)cn1 (configuration not stated),-83,21,175*,17,30*,110
Cc1ccccc1OCC(=O)N/N=C/c1ccc([N+](=O)[O-])o1,35,-18,101,61*,9,101
CCOC(=O)c1ccc(NC(=S)N(CCCN(CC)CC)Cc2ccco2)cc1,11,7,103,7,-1,103
CC(=O)Nc1ccc(Cl)c(-c2nc3ncccc3o2)c1,8,-6,99,-5,2,100
Cc1cc2c(c(=O)n1Cc1ccc3c(c1)OCO3)C(c1cccnc1)C(C#N)=C(N)O2 (configuration not stated),6,-11,96,61*,-2,99
CCOc1ccc(CN2CCN(Cc3cccc4nonc34)CC2CCO)cc1 (configuration not stated),-6,7,117,60*,19,104
CCCCC(=O)NC(c1ccc(N(CC)CC)cc1)c1ccc2cccnc2c1O (configuration not stated),0,-20,102,68*,10,104
O=C(/C=C/c1ccc(S(=O)(=O)N2CCOCC2)cc1)NCc1ccccc1Cl,0,-24,99,13,-3,96
CCOc1ccc(-n2c(-c3ccc(Cl)cc3)c[n+]3c2SCC3)cc1,-12,6,104,62*,3,101
CC(C)CN1CCCC(N2CCN(c3cccc(Cl)c3)CC2)C1 (configuration not stated),7,8,103,65*,-2,90
COc1ccccc1NC(=O)C[n+]1ccccc1C,-4,-1,98,9,0,96
CCCN1CCN(C(=S)Nc2ccc3nc(N4CCN(CC)CC4)cc(C)c3c2)CC1,3,50*,123,42,13,113
O=C(NCCCc1ccccc1)c1cncc(Br)c1,4,-7,102,-1,0,101
SMILES,HCV NS3 hel inh,FID counter,MEKK2 WT-MEK5,T cruzi inh,MEKK2 mut-MEK5,MEKK3 PB1 HTS
O=C(CC12CC3CC(CC(C3)C1)C2)NC(=S)Nc1ccc(CN2CCOCC2)cc1,-3,-3,112,82*,3,100
CC(=O)c1ccc(NS(=O)(=O)c2ccccc2)cc1,5,1,103,-8,-5,103
O=C(N=C1SC2CS(=O)(=O)CC2N1CCc1ccc(F)cc1)C1CCCCC1 (configuration not stated),-20,-23,92,10,-4,91
O=C(Nc1ccc2c(c1)OCO2)c1cc(-c2ccc(O)cc2)on1,6,11,82,55*,-7,91
CN(C)CC/C=C1/c2ccc(F)cc2Sc2ccc(Cl)cc21,/,/,/,29,/,/
COc1ccccc1CC(=O)NC1CC(C)(C)NC(C)(C)C1,8,1,/,3,/,/
CC(=O)N1CCN=C1SCc1cccc(C)c1,-2,-3,98,4,-4,98
Cc1ccccc1S(=O)(=O)Cc1ccc(C(=O)NCCN2CCN(Cc3ccccc3)CC2)o1,-6,4,/,61*,/,/
CCOc1ccccc1OCCCC(=O)N(CC)CC(=O)Nc1c(F)cccc1F,/,/,/,-2,/,/
Cc1cc(C(=O)Nc2ccc([N+](=O)[O-])cn2)cs1,-7,3,107,-13,13,111
CCN1CCC(Nc2ccnc3cc(Cl)ccc23)CC1,8,50*,117,44,18,108
COc1ccc2cc3cc(C(=O)NCCN4CCN(Cc5ccccc5)CC4)oc3nc2c1,-57,28,110,64*,6,108
Cc1cc(Nc2cccc(C(=O)O)c2)n2ncnc2n1,-4,7,103,1,3,104
Cc1ccc(/C=N/n2c(C3CCCCC3)n[nH]c2=S)cc1,2,-38,97,0,5,98
CC[C@@]12C(=O)N(c3ccc(C)cc3)C(=O)N1[C@H](c1ccc(Br)cc1)[C@@H]1C(=O)N(C(C)(C)C)C(=O)[C@@H]12,-72,-41,98,11,2,102
CCCCONc1ncnc2nonc12,6,-2,104,-22,-1,96
O=C(NCCCN1CCCC1)c1ccc(CS(=O)(=O)c2ccc(Br)cc2)o1,-16,20,/,-19,/,/
Cc1ccc(N2C(=O)[C@@H]3[C@H](C2=O)[C@H]2C=CC=NN2[C@@H]3C(=O)Nc2ccccc2)cc1,16,-10,99,2,-2,101

# Screens (PubChem)
